From ChEMBL document CHEMBL5058577, “EUbOPEN Chemogenomics Library 2 (Multiplex)” (2022)

Tested on: Fibroblast
Assay: Multiplex assay against human fibroblast
Format: toxicity, cell-based
Outline: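 Hoechst33342, BioTracker Green Microtubule Cytoskeleton Dye, MitoTracker Red and Annexin V Alexa Fluor 680 were added to live cells at seeding, and imaging on a CQ1 microscope at 37°C and 5% CO2 followed compound addition. Gating by CellPathfinder machine learning separated cells into Hoechst high-intensity objects or normal cells, then normal cells into healthy, pyknosed or fragmented nuclei, then pyknosed cells into mitotic or apoptotic. Per cents of healthy-nucleus cells are reported for the tubulin, mitochondrial-mass and membrane-permeability phenotypes.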

[1] = 12 h, 1 µM, compound concentration 1 uM, replicate 1
[2] = 12 h, 1 µM, compound concentration 1 uM, replicate 2
[3] = 12 h, 10 µM, compound concentration 10 uM, replicate 1
[4] = 12 h, 10 µM, compound concentration 10 uM, replicate 2
[5] = 24 h, 1 µM, compound concentration 1 uM, replicate 1
[6] = 24 h, 1 µM, compound concentration 1 uM, replicate 2
[7] = 24 h, 10 µM, compound concentration 10 uM, replicate 1
[8] = 24 h, 10 µM, compound concentration 10 uM, replicate 2
[9] = 48 h, 1 µM, compound concentration 1 uM, replicate 1
[10] = 48 h, 1 µM, compound concentration 1 uM, replicate 2
[11] = 48 h, 10 µM, compound concentration 10 uM, replicate 1
[12] = 48 h, 10 µM, compound concentration 10 uM, replicate 2

For CCCOc1ccc2[nH]cc(C3=CCNCC3)c2n1.Cl, the “Population Apoptotic (%)” value [1] was 42%, the “Population Fragmented Nuclei (%)” value [1] was 13% and the “Population Healthy Nuclei (%)” value [1] was 71%. For the same molecule, the “Population Hoechst High Intensity Objects (%)” value [1] was 2%, the “Population Membrane Permeable-Phenotype (%)” value [1] was 0% and the “Population Mitochondria Different-Phenotype (%)” value [1] was 6%. The “Population Mitotic Cells (%)” value [1] was 57%, the “Population Normal (%)” value [1] was 97% and the “Population Pyknosed Nuclei (%)” value [1] was 15%. For the same molecule, the “Population Tubulin-Different-Phenotype (%)” value [1] was 27%, the “Total Cell Count” value [1] was 143 and the “Population Apoptotic (%)” value [2] was 48%. The “Population Fragmented Nuclei (%)” value [2] was 25%, the “Population Healthy Nuclei (%)” value [2] was 52% and the “Population Hoechst High Intensity Objects (%)” value [2] was 0%. The “Population Membrane Permeable-Phenotype (%)” value [2] was 8%, the “Population Mitochondria Different-Phenotype (%)” value [2] was 2% and the “Population Mitotic Cells (%)” value [2] was 51%. For the same molecule, the “Population Normal (%)” value [2] was 99%, the “Population Pyknosed Nuclei (%)” value [2] was 21% and the “Population Tubulin-Different-Phenotype (%)” value [2] was 47%. For the same molecule, the “Total Cell Count” value [2] was 137, the “Population Apoptotic (%)” value [3] was 70% and the “Population Fragmented Nuclei (%)” value [3] was 16%. For the same molecule, the “Population Healthy Nuclei (%)” value [3] was 70%, the “Population Hoechst High Intensity Objects (%)” value [3] was 4% and the “Population Membrane Permeable-Phenotype (%)” value [3] was 0%. For the same molecule, the “Population Mitochondria Different-Phenotype (%)” value [3] was 12%, the “Population Mitotic Cells (%)” value [3] was 29% and the “Population Normal (%)” value [3] was 95%. The “Population Pyknosed Nuclei (%)” value [3] was 13%, the “Population Tubulin-Different-Phenotype (%)” value [3] was 41% and the “Total Cell Count” value [3] was 133. The “Population Apoptotic (%)” value [4] was 40%, the “Population Fragmented Nuclei (%)” value [4] was 31% and the “Population Healthy Nuclei (%)” value [4] was 48%. The “Population Hoechst High Intensity Objects (%)” value [4] was 2%, the “Population Membrane Permeable-Phenotype (%)” value [4] was 1% and the “Population Mitochondria Different-Phenotype (%)” value [4] was 10%. For the same molecule, the “Population Mitotic Cells (%)” value [4] was 60%, the “Population Normal (%)” value [4] was 97% and the “Population Pyknosed Nuclei (%)” value [4] was 20%. For the same molecule, the “Population Tubulin-Different-Phenotype (%)” value [4] was 59%, the “Total Cell Count” value [4] was 125 and the “Population Apoptotic (%)” value [5] was 57%. For the same molecule, the “Population Fragmented Nuclei (%)” value [5] was 14%, the “Population Healthy Nuclei (%)” value [5] was 76% and the “Population Hoechst High Intensity Objects (%)” value [5] was 2%. For the same molecule, the “Population Membrane Permeable-Phenotype (%)” value [5] was 0%, the “Population Mitochondria Different-Phenotype (%)” value [5] was 6% and the “Population Mitotic Cells (%)” value [5] was 42%. The “Population Normal (%)” value [5] was 97%, the “Population Pyknosed Nuclei (%)” value [5] was 9% and the “Population Tubulin-Different-Phenotype (%)” value [5] was 20%. For the same molecule, the “Total Cell Count” value [5] was 155, the “Population Apoptotic (%)” value [6] was 38% and the “Population Fragmented Nuclei (%)” value [6] was 28%. For the same molecule, the “Population Healthy Nuclei (%)” value [6] was 52%, the “Population Hoechst High Intensity Objects (%)” value [6] was 0% and the “Population Membrane Permeable-Phenotype (%)” value [6] was 5%. For the same molecule, the “Population Mitochondria Different-Phenotype (%)” value [6] was 5%, the “Population Mitotic Cells (%)” value [6] was 61% and the “Population Normal (%)” value [6] was 100%. The “Population Pyknosed Nuclei (%)” value [6] was 18%, the “Population Tubulin-Different-Phenotype (%)” value [6] was 40% and the “Total Cell Count” value [6] was 140. For the same molecule, the “Population Apoptotic (%)” value [7] was 61%, the “Population Fragmented Nuclei (%)” value [7] was 23% and the “Population Healthy Nuclei (%)” value [7] was 64%. For the same molecule, the “Population Hoechst High Intensity Objects (%)” value [7] was 1%, the “Population Membrane Permeable-Phenotype (%)” value [7] was 0% and the “Population Mitochondria Different-Phenotype (%)” value [7] was 12%. The “Population Mitotic Cells (%)” value [7] was 38%, the “Population Normal (%)” value [7] was 98% and the “Population Pyknosed Nuclei (%)” value [7] was 11%. For the same molecule, the “Population Tubulin-Different-Phenotype (%)” value [7] was 36%, the “Total Cell Count” value [7] was 159 and the “Population Apoptotic (%)” value [8] was 50%. For the same molecule, the “Population Fragmented Nuclei (%)” value [8] was 20%, the “Population Healthy Nuclei (%)” value [8] was 68% and the “Population Hoechst High Intensity Objects (%)” value [8] was 2%. For the same molecule, the “Population Membrane Permeable-Phenotype (%)” value [8] was 4%, the “Population Mitochondria Different-Phenotype (%)” value [8] was 8% and the “Population Mitotic Cells (%)” value [8] was 50%. The “Population Normal (%)” value [8] was 97%, the “Population Tubulin-Different-Phenotype (%)” value [8] was 61% and the “Total Cell Count” value [8] was 107. For the same molecule, the “Population Apoptotic (%)” value [9] was 69%, the “Population Fragmented Nuclei (%)” value [9] was 17% and the “Population Healthy Nuclei (%)” value [9] was 74%. The “Population Hoechst High Intensity Objects (%)” value [9] was 2%, the “Population Membrane Permeable-Phenotype (%)” value [9] was 0% and the “Population Mitochondria Different-Phenotype (%)” value [9] was 5%. The “Population Mitotic Cells (%)” value [9] was 30%, the “Population Normal (%)” value [9] was 97% and the “Population Pyknosed Nuclei (%)” value [9] was 8%. The “Population Tubulin-Different-Phenotype (%)” value [9] was 23%, the “Total Cell Count” value [9] was 162 and the “Population Apoptotic (%)” value [10] was 64%. For the same molecule, the “Population Fragmented Nuclei (%)” value [10] was 36%, the “Population Healthy Nuclei (%)” value [10] was 53% and the “Population Hoechst High Intensity Objects (%)” value [10] was 4%. The “Population Membrane Permeable-Phenotype (%)” value [10] was 5%, the “Population Mitochondria Different-Phenotype (%)” value [10] was 2% and the “Population Mitotic Cells (%)” value [10] was 35%. For the same molecule, the “Population Normal (%)” value [10] was 95%, the “Population Pyknosed Nuclei (%)” value [10] was 9% and the “Population Tubulin-Different-Phenotype (%)” value [10] was 40%. The “Total Cell Count” value [10] was 147, the “Population Apoptotic (%)” value [11] was 73% and the “Population Fragmented Nuclei (%)” value [11] was 21%. For the same molecule, the “Population Healthy Nuclei (%)” value [11] was 65%, the “Population Hoechst High Intensity Objects (%)” value [11] was 2% and the “Population Membrane Permeable-Phenotype (%)” value [11] was 0%. The “Population Mitochondria Different-Phenotype (%)” value [11] was 9%, the “Population Mitotic Cells (%)” value [11] was 26% and the “Population Normal (%)” value [11] was 97%. For the same molecule, the “Population Pyknosed Nuclei (%)” value [11] was 13%, the “Population Tubulin-Different-Phenotype (%)” value [11] was 45% and the “Total Cell Count” value [11] was 150. The “Population Apoptotic (%)” value [12] was 60%, the “Population Fragmented Nuclei (%)” value [12] was 32% and the “Population Healthy Nuclei (%)” value [12] was 62%. The “Population Hoechst High Intensity Objects (%)” value [12] was 5%, the “Population Membrane Permeable-Phenotype (%)” value [12] was 4% and the “Population Mitochondria Different-Phenotype (%)” value [12] was 13%. The “Population Mitotic Cells (%)” value [12] was 40%, the “Population Normal (%)” value [12] was 94% and the “Population Pyknosed Nuclei (%)” value [12] was 4%. For the same molecule, the “Population Tubulin-Different-Phenotype (%)” value [12] was 44% and the “Total Cell Count” value [12] was 116.
